Series [1] in a line: Acute toxicity in Balb/c mouse xenografted with SW-620 cells assessed as lethality at 5 to 10 mg/kg, ip qd administered for 5 days in presence of TMZ. As to conditions: in vivo, 120 h, dose 5-10 mg/kg, time 5 day. Type of series: organism-based. The method in brief:
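In male BALB/c nude mice (5–6 weeks), s.c. SW620 xenografts (6×10^6 cells, right armpit) were grown to about 150 mm³, then randomised, 6 per group. The agent was given once daily for 5 days, orally or i.p., in 5% DMSO/20% PEG400/10% Cremophor EL/65% saline. TMZ 50 mg/kg was given orally once daily for 5 days from day 0, 45 min after the agent. Body weight was measured 2–3 times weekly.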

Series [2] is described as follows: Acute toxicity in Balb/c mouse xenografted with CAPAN-1 cells assessed as mean weight loss at 25 mg/kg, ip qd administered for 5 days in presence of cisplatin measured on day 10 relative to control. Type of series: organism-based. As to conditions: in vivo, 120 h, time 5 day. The method in brief:
(§1)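 Male BALB/c nude mice carried Capan-1 xenografts (5×10^6 cells s.c.), randomized at ~150 mm³ (6 per group). Treatment was 25 or 50 mg/kg intraperitoneally or 100 mg/kg by oral gavage, once daily on days 0-4. Cisplatin 6 mg/kg in saline was given intraperitoneally on day 2, 45 min after the partner drug. Tumor volume and body weight were measured 2-3 times weekly.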

The subject of another series is CAPAN-1. In words: Potentiation of cisplatin induced antitumor activity against CAPAN-1 cells xenografted in Balb/c mouse administered intraperitoneally once daily for 5 days. Type of series: functional. The conditions noted are these: dose mg/kg 25-50, time 5.0 day. The method in brief:
as §1

Another series concerns HUVEC. In words: Cytotoxicity against HUVEC assessed as reduction in cell viability incubated for 120 hrs by CCK-8 assay. Type of series: cell-based. As to conditions: human.
A further series has as its system SW-620. Briefly: Potentiation of TMZ induced antitumor activity against SW-620 cells xenografted in Balb/c mouse assessed as tumor growth suppression at 10 mg/kg, po qd administered for 5 days. Type of series: functional, organism-based. The conditions noted are these: time 5.0 day. The method in brief: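 Male BALB/c nude mice carried SW620 xenografts (6×10^6 cells s.c.), randomized at ~150 mm³ (6 per group). TMZ 50 mg/kg was given orally once daily on days 0-4, 45 min after the partner drug. Partners were 5 or 10 mg/kg intraperitoneally or 10 mg/kg by oral gavage, daily for 5 days. Vehicle was 5% DMSO/20% PEG400/10% Cremophor EL/65% saline. Tumor volume and body weight were recorded 2-3 times weekly.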

A short description of series [3]: Plasma concentration in ICR mouse at 25 mg/kg, ip at 8 hrs postinjection by LC-tandem mass spectrometry analysis. Type of series: ADME, organism-based. The method in brief: (§2)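 Female ICR mice (20-23 g, 6-7 weeks old, n = 3) received a single 25 mg/kg intraperitoneal dose formulated in 5% DMSO/15% Solutol HS15/80% D5W. Plasma was sampled at 0.5, 1, 2, 4, 6, 8 and 24 h and protein-precipitated with methanol. Compound was quantified by LC-MS/MS against a standard curve.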

Series [4] has as its target T1, Protein cereblon/Poly [ADP-ribose] polymerase 1 (Homo sapiens, UniProt P09874+Q96SW2). Briefly: Protac activity at CRBN/PARP1 in human CAPAN-1 cells assessed as induction of PARP1 degradation at 100 nM measured after 6 hrs by Western blot analysis. Type of series: cell-based. The method, boiled down: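 Capan-1 cells were treated with 100 nM over a time course. PARP1 was measured by western blot and normalized to β-tubulin.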
Target sequence in this assay (P09874 2-1014 limits assumed): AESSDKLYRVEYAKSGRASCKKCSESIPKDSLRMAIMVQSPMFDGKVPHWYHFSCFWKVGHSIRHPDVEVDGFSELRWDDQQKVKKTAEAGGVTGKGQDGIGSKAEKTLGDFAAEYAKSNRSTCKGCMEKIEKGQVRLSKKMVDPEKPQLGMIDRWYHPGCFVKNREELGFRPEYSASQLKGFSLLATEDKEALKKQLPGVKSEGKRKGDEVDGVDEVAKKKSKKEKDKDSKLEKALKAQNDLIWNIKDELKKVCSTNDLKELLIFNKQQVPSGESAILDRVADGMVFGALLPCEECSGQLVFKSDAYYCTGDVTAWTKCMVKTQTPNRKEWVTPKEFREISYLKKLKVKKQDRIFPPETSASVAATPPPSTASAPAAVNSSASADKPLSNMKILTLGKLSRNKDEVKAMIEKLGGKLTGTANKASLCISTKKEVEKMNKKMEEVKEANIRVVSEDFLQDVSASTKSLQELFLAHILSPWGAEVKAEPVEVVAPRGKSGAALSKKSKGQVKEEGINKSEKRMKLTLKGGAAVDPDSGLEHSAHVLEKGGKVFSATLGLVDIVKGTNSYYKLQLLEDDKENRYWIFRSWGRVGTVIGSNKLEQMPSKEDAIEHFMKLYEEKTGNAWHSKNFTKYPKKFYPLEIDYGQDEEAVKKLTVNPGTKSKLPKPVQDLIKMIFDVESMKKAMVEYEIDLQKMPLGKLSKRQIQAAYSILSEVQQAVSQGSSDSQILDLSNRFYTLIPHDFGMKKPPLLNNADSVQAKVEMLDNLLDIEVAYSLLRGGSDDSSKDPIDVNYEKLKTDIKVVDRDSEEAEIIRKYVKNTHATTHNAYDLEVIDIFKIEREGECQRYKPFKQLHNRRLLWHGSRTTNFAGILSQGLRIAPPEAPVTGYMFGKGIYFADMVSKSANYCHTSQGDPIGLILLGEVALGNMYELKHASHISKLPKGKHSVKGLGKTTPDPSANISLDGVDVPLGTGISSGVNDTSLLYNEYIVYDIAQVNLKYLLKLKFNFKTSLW
Target sequence in this assay (Q96SW2 whole entry partner): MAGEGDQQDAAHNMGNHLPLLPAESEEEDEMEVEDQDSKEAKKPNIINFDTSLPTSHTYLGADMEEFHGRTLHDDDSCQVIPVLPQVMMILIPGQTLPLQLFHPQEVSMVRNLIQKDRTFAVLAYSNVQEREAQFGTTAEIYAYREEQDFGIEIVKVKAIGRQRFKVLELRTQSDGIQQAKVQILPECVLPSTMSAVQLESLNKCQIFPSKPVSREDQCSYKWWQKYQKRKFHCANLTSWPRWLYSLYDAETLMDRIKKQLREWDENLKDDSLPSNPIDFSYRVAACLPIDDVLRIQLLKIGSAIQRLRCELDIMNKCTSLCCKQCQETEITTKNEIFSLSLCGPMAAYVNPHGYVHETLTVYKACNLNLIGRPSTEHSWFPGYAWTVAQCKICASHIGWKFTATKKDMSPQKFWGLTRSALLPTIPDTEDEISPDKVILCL
For orientation: Immunoblotting shows a protein as a band on a membrane.

In series [5] the target is T1, Protein cereblon/Poly [ADP-ribose] polymerase 1. In words: Protac activity at CRBN/PARP1 in human SW-620 cells assessed as induction of PARP1 degradation at 10 nM incubated for 24 hrs by Western blot analysis relative to control. Type of series: cell-based.
Target sequence in this assay (P09874 2-1014 limits assumed): as the sequence (P09874 2-1014 limits assumed) above
Target sequence in this assay (Q96SW2 whole entry partner): as the sequence (Q96SW2 whole entry partner) above
The target is the same in series [6]. In words: Protac activity at CRBN/PARP1 in human SW620 cells assessed as reduction in PARP1 protein level at 0.01 to 10 uM incubated for 12 hrs by western blot analysis. Type of series: cell-based. As to conditions: SW-620, dose microM 0.01-10, time 12.0 hrs. The method, boiled down: (§3)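 MDA-MB-436 or SW620 cells dosed at 1, 10, 100, 1000 nM and 10 µM for 12 h; PARP1 assessed by western blot of RIPA lysates (20-30 µg protein), β-tubulin as loading control.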
Target sequence in this assay (P09874 2-1014 limits assumed): as the sequence (P09874 2-1014 limits assumed) above
Target sequence in this assay (Q96SW2 whole entry partner): as the sequence (Q96SW2 whole entry partner) above

Series [7] shares this target. In words: Protac activity at CRBN/PARP1 in human 22Rv1 cells assessed as induction of PARP1 degradation measured after 24 hrs by Western blot analysis. Type of series: cell-based. The method in brief:
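The cell line was treated 24 h across a concentration range. PARP1 was measured by western blot against β-tubulin. DC50 is the average of two biologically independent experiments.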
Target sequence in this assay (P09874 whole entry): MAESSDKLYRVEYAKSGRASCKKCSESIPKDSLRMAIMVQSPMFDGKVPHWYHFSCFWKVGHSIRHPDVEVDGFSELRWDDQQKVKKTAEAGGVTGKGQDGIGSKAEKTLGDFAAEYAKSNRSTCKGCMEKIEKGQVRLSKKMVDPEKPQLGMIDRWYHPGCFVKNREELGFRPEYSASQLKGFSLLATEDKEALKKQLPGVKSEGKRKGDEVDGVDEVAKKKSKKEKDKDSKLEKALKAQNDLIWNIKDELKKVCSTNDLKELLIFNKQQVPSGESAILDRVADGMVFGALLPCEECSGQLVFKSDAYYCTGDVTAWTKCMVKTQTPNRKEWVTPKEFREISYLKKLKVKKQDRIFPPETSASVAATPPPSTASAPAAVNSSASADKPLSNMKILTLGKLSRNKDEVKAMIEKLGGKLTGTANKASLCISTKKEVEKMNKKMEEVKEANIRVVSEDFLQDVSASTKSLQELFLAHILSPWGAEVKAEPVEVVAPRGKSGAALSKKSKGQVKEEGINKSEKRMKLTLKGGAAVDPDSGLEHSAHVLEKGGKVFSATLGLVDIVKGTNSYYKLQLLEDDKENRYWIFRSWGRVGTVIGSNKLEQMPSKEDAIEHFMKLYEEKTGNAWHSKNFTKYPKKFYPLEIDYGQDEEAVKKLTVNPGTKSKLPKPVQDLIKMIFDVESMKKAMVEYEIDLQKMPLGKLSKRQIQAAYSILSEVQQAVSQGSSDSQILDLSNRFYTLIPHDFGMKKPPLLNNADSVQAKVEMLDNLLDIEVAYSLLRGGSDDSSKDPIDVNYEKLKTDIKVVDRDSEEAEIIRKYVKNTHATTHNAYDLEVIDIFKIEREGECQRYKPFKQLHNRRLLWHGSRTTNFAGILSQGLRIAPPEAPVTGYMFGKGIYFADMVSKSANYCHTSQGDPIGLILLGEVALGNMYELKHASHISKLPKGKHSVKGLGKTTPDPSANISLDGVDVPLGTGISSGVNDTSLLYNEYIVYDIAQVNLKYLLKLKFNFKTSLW
Target sequence in this assay (Q96SW2 whole entry): as the sequence (Q96SW2 whole entry partner) above

The next series relates to Mus musculus. Briefly: Induction of PARP1 degradation in SW-620 cells xenografted Balb/c mouse at 25 mg/kg, ip at 1 to 24 hrs by Western blotting analysis. Type of series: functional, organism-based. The conditions noted are these: time hrs 1-24. The method in brief: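 Male BALB/c nude mice carried subcutaneous SW620 xenografts (6×10^6 cells); at 200-300 mm³ they were randomized. A single 25 mg/kg intraperitoneal dose was given. Tumors were harvested at 1, 3, 6 and 24 h, and vehicle controls at 3 h. Tumors were frozen, ground in liquid nitrogen, and PARP1 was analysed by western blot against β-tubulin.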

The next series has as its system MCF-10A. Briefly: Cytotoxicity against human MCF-10A cells assessed as reduction in cell viability incubated for 120 hrs by CCK-8 assay. Type of series: cell-based.
A further series has as its system MDA-MB-468. In words: Antiproliferation activity against human MDA-MB-468 assessed as cell growth inhibition incubated for 7 days by CCK-8 assay. Type of series: functional, cell-based. The conditions noted are these: time 7.0 day. The method in brief: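 Cells were sub-cultured at least twice and seeded for 24 h before dosing. Compounds came from 10 mM DMSO stocks, given as 10 points of 3-fold serial dilution starting at 10-20 μM. Incubation was about 7 days (Capan-1 13 days) at 37 °C, 5% CO2. Read-out was CCK-8 absorbance at 450 nm, as % growth versus DMSO wells (duplicate wells). IC50 was fitted by nonlinear regression; three independent experiments.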
(Tetrazolium assays rely on reduction of a dye to a coloured formazan, in cell work by metabolically active cells.)

Series [8] addresses T1, Protein cereblon/Poly [ADP-ribose] polymerase 1. In words: Protac activity at CRBN/PARP1 in human Capan1 cells assessed as induction of PARP1 degradation at 1 to 1000 nM incubated for 24 hrs by Western blot analysis. Type of series: cell-based. The conditions noted are these: CAPAN-1, dose nM 1-1000, time 24.0 hrs. The method in brief:
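Capan-1 cells were treated 24 h (1-1000 nM, or a wider dose range for DC50). Lysis was in RIPA buffer with protease inhibitors, and 20-30 μg protein was blotted. PARP1 was normalized to β-tubulin and to DMSO control, quantified by densitometry. DC50 came from two independent experiments.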
Target sequence in this assay (P09874 2-1014 limits assumed): as the sequence (P09874 2-1014 limits assumed) above
Target sequence in this assay (Q96SW2 whole entry partner): as the sequence (Q96SW2 whole entry partner) above

Series [9] can be described thus: Plasma concentration in ICR mouse at 25 mg/kg, ip at 1 hr postinjection by LC-tandem mass spectrometry analysis. Type of series: ADME, organism-based. The method, boiled down:
as §2

Series [10] concerns the target T1, Protein cereblon/Poly [ADP-ribose] polymerase 1. Briefly: Protac activity at CRBN/PARP1 in human MDA-MB-436 cells assessed as reduction in PARP1 protein level at 0.01 to 10 uM incubated for 12 hrs by western blot analysis. The conditions noted are these: dose microM 0.01-10, time 12.0 hrs. Type of series: cell-based. The method, boiled down: as §3
Target sequence in this assay (P09874 2-1014 limits assumed): as the sequence (P09874 2-1014 limits assumed) above
Target sequence in this assay (Q96SW2 whole entry partner): as the sequence (Q96SW2 whole entry partner) above
Series [11] can be described thus: Cmax in ICR mouse at 25 mg/kg, ip by LC-tandem mass spectrometry analysis. Type of series: ADME, organism-based. More on the design: route intraperitoneal, dose 25 mg/kg. The conditions noted are these: in vivo. The method, boiled down:
as §2

The target of series [12] is T1, Protein cereblon/Poly [ADP-ribose] polymerase 1. In words: Protac activity at CRBN/PARP1 in human MDA-MB-231 cells assessed as induction of PARP1 degradation at 30 nM incubated for 1 to 24 hrs by Western blot analysis. Type of series: cell-based. The conditions noted are these: time hrs 1-24.
Target sequence in this assay (P09874 2-1014 limits assumed): as the sequence (P09874 2-1014 limits assumed) above
Target sequence in this assay (Q96SW2 whole entry partner): as the sequence (Q96SW2 whole entry partner) above

SMILES strings stand for the structures. The source made the active and inactive calls. The calls are words filed in the database; no cut-off is given here. Some results are limits rather than exact numbers.

By DC50 is commonly meant the midpoint of the concentration-degradation curve. In general, Cmax refers to the peak of the concentration-time curve. Regarding `O=C(CCCCCCCCCCC(=O)N1CCN(C(=O)c2cc(Cc3n[nH]c(=O)c4ccccc34)ccc2F)CC1)NCCNc1cccc2c1C(=O)N(C1CCC(=O)NC1=O)C2=O` (stereo not drawn), the Activity entry in series [1] is “Non-Toxic”; in series [2] it was 9%; in the series with CAPAN-1 it was “Dose-dependent effect”; in the series on HUVEC, “Non-Toxic”; in series [5], greater than 99%; with MCF-10A it was “Non-Toxic”. Moreover, the outcome (in the series on SW-620; in series [4]; in [6]; with Mus musculus; in the series with MDA-MB-468; in series [8]) was Active. For the same compound, the result in series [10] and in series [12] was Active. The compound further registered a concentration at 8 h in series [3] of 95 nM. For the same compound, the half-maximal degradation concentration (DC50) in series [7] is 0.512 nM. The concentration at 1 h in series [9] worked out at 1830 nM. In series [11], the peak level (Cmax) was 1840 ng/mL.

Source of the values: ChEMBL document CHEMBL4699498 (J Med Chem, 2020).
